The source of these data is ChEMBL document CHEMBL1144602, “Synthesis and in vitro binding studies of substituted piperidine naphthamides. Part I: Influence of the substitution on the basic nitrogen and the position of the amide on the affinity for D2L, D4.2, and 5-HT2A receptors” (Bioorg Med Chem Lett, 2007).

In one test the target is T1, D(4) dopamine receptor (Homo sapiens, UniProt P21917).
T1 sequence (P21917 whole entry): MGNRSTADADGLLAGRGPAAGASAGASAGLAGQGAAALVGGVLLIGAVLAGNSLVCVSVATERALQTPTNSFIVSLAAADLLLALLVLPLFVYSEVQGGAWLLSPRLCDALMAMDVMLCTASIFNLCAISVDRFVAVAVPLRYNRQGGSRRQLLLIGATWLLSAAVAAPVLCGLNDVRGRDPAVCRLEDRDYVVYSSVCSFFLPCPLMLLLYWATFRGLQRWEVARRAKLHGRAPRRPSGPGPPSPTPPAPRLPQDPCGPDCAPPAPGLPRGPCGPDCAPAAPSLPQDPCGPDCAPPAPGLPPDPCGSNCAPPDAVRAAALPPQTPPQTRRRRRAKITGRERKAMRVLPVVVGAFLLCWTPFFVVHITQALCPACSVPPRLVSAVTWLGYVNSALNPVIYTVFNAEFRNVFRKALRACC
The test can be described thus: Displacement of [3H]nemonapride from human cloned dopamine D4.2 receptor. In a few lines:
(§1)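 Radioligands were [3H]ketanserin for native rat 5-HT2A, [3H]nemonapride for cloned human D4.2 and [3H]spiperone for cloned human D2L. Ki was determined only for compounds giving >50% inhibition in a 1 µM screen. Values are mean ± SD, n ≥ 2 unless noted.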
A general note: Displacement assays read how much labelled ligand stays bound in the presence of the test substance.

The target of test [1] is T2, D(2) dopamine receptor (Homo sapiens, UniProt P14416). The test can be described thus: Displacement of [3H]spiperone from human cloned dopamine D2L receptor at 1 uM. The method, boiled down: (§2)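 Single-point screen at 1 µM, reported as percent inhibition of radioligand binding: [3H]ketanserin at native rat 5-HT2A, [3H]nemonapride at human D4.2, [3H]spiperone at human D2L.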
T2 sequence (P14416 whole entry): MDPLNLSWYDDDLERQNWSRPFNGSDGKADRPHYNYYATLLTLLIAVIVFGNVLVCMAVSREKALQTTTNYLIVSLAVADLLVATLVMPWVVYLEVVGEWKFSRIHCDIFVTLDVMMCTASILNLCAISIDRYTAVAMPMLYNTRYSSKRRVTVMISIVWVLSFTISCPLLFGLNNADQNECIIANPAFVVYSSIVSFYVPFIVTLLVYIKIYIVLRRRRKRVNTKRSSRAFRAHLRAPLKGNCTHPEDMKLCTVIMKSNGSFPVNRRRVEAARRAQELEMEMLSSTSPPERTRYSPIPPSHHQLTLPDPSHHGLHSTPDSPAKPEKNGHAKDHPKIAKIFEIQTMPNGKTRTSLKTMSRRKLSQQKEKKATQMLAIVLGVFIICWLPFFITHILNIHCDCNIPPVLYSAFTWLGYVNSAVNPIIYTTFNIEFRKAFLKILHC

Test [2] concerns the target T3, D(4) dopamine receptor (Homo sapiens) (UniProt P21917).
T3 sequence (whole entry): T1 sequence (P21917 whole entry)
Description: Displacement of [3H]nemonapride from human cloned dopamine D4.2 receptor at 1 uM. The method, boiled down:
as §2

The target of test [3] is 5-hydroxytryptamine receptor 2A (Rattus norvegicus) (UniProt P14842). Description: Displacement of [3H]ketanserin from rat cloned 5HT2A receptor at 1 uM.
5-hydroxytryptamine receptor 2A (Rattus norvegicus), sequence (P14842 whole entry): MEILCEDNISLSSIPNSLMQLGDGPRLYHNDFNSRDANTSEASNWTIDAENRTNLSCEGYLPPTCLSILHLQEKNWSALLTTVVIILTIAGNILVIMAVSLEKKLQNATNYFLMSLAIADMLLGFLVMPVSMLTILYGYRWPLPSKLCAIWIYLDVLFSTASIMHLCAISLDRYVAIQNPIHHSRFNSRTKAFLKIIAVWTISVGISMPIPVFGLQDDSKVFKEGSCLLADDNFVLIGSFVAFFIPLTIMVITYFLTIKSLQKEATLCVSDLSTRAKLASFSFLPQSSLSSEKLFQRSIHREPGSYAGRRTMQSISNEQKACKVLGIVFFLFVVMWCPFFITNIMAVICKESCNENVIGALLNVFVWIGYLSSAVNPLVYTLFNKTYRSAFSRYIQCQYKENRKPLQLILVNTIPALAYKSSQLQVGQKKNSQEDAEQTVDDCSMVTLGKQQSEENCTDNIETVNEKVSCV
In test [4] the target is T2, D(2) dopamine receptor. Description: Displacement of [3H]spiperone from human cloned dopamine D2L receptor. The method, boiled down:
as §1

A word on the Ki: it is the dissociation constant of the complex between target and ligand, obtained from inhibition or displacement. For `O=C(NC1CCN(CCCCc2ccccc2)CC1)c1ccc2ccccc2c1`, the inhibition constant (Ki) on D(4) dopamine receptor worked out at 281 nM. This compound had an Activity at D(2) dopamine receptor [1] of 22%.
On to `O=C(c1cccc2ccccc12)N1CCC(NCc2ccccc2)CC1`, for which the Activity in test [2] was determined as 1%; in test [3], 10%; at D(2) dopamine receptor [1], 0%.
On to `CC(c1ccccc1)N1CCC(NC(=O)c2cccc3ccccc23)CC1` (centres undefined), for which the values for the Activity (in test [2]; on D(2) dopamine receptor [1]) were 21% and 11%, respectively.
For `O=C(NC1CCN(CC[C@H](O)c2ccccc2)CC1)c1cccc2ccccc12` the same measures were 45% and 0%.
At D(4) dopamine receptor, `O=C(NC1CCN(CCCCc2ccccc2)CC1)c1cccc2ccccc12` had a Ki of 362 nM. In addition, the Activity on D(2) dopamine receptor [1] stood at 18%.
Turning to `O=C(NC1CCN(Cc2ccccc2)CC1)c1cccc2ccccc12`, the inhibition constant Ki was 162 nM at D(4) dopamine receptor and above 1000 nM on D(2) dopamine receptor [4].
On D(4) dopamine receptor, `O=C(NC1CCN(CCc2ccccc2)CC1)c1cccc2ccccc12` returned a Ki of 230 nM. Also, the Activity at D(2) dopamine receptor [1] amounted to 3%.
At D(4) dopamine receptor, `O=C(c1ccc2ccccc2c1)N1CCC(NCCc2ccccc2)CC1` had a Ki of 210 nM. In addition, the Activity was 50% in test [3] and 0% on D(2) dopamine receptor [1].
On to `O=C(c1ccc2ccccc2c1)N1CCC(NCc2ccccc2)CC1`, for which the Ki on D(4) dopamine receptor came out at 167 nM. Besides, the results for the Activity (in test [3]; on D(2) dopamine receptor [1]) were 8% and 0%, respectively.
For the compound `O=C(NC1CCN(CCCc2ccccc2)CC1)c1cccc2ccccc12`, the inhibitory constant (Ki) on D(4) dopamine receptor was determined as 71 nM. Moreover, on D(2) dopamine receptor [1], the Activity turned out to be 9%.
As to `O=C(c1cccc2ccccc12)N1CCC(NCCCc2ccccc2)CC1`, the Activity in test [2] turned out to be 52%; in test [3], 35%; at D(2) dopamine receptor [1] it was 0%.
As to `O=C(c1cccc2ccccc12)N1CCC(NCCc2ccccc2)CC1`, the Activity in test [2] came to 16%; at D(2) dopamine receptor [1], 0%.
At D(4) dopamine receptor, `O=C(c1ccc2ccccc2c1)N1CCC(NCCCc2ccccc2)CC1` showed a Ki of 222 nM. Moreover, the Activity is 41% in test [3] and 0% on D(2) dopamine receptor [1].
Compound `O=C(NC1CCN(CCc2ccccc2)CC1)c1ccc2ccccc2c1` returned a Ki at D(4) dopamine receptor of 139 nM. The Activity at D(2) dopamine receptor [1] was 7%.
Compound `O=C(NC1CCN(CCCc2ccccc2)CC1)c1ccc2ccccc2c1` had a Ki on D(4) dopamine receptor of 63 nM. For the same compound, the Activity at D(2) dopamine receptor [1] turned out to be 13%.
Compound `O=C(c1ccc2ccccc2c1)N1CCC(NCC[C@H](O)c2ccccc2)CC1` showed an Activity in test [2] of 49%.
Compound `CC(c1ccccc1)N1CCC(NC(=O)c2ccc3ccccc3c2)CC1` (centres undefined) showed an inhibition constant (Ki) at D(4) dopamine receptor of 29 nM.
For the compound `O=C(NC1CCN(Cc2ccccc2)CC1)c1ccc2ccccc2c1`, the inhibitory constant (Ki) at D(4) dopamine receptor is 11 nM; on D(2) dopamine receptor [4] it was above 1000 nM.
